Laboratory results published in ChEMBL document CHEMBL4765441, “Design, synthesis and anti-cancer activity of pyrrole-imidazole polyamides through target-downregulation of c-kit gene expression” (Eur J Med Chem, 2020).
Where a name gives a salt, the structure may show the parent alone. Active and inactive are the calls of the source. The calls are words filed in the database; no cut-off is given here.

How the values were obtained:
[1] = tested on: dsDNA; assay: Binding affinity to 5'-AGGGGAGGCGAGGAGGGGCGTGGCCGG-3'/3'-TCCCCTCCGCTCCTCCCCGCACCGGCC-5' dsDNA (unknown origin) at 0 to 32 uM by SYBR GOLD staining based EMSA; type: nucleic-acid assay; conditions: Homo sapiens; dose 0-32 µM
In short: (§1)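 Target 27-bp c-kit promoter duplex, annealed at 95 °C, then incubated overnight with or without compound in pH 7.4 buffer (10 mM Tris-HCl, 10 mM KCl, 0.1 mM EDTA). Mixtures run on 16% native polyacrylamide gel at 150 V for 3 h. Gels stained with SYBR Gold for 30 min and imaged on a gel documentation system.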

[2] = tested on: MKN-45; assay: Antiproliferative activity against human MKN-45 cells assessed as reduction in cell viability incubated for 48 hrs by xCELLigence RTCA; type: functional, cell-based; conditions: MKN-45, 48 h
[3] = tested on: SGC-7901; assay: Induction of morphological changes in human SGC7901 cells assessed as apoptotic body formation at 7.5 uM incubated for 36 hrs by microscopic analysis; type: functional, cell-based
In short: (§2)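 Cells seeded at 2 × 10^5 per well and grown 24 h. Medium then replaced with compound-containing medium. After 36 h co-culture, morphology inspected by light microscopy.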

[4] = tested on: A549; assay: Inhibition of cell migration in human A549 cells at 1.5 uM incubated for 48 hrs by inverted fluorescence microscope based scratch wound healing assay; type: functional
In short: (§3)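 20 × 10^4 cells per well grown to 80% confluence. Wound scratched with a pipette tip, washed twice with PBS and photographed under an inverted fluorescence microscope. Cells then held in serum-free medium with compound for 48 h. Migration measured as distance moved from the wound edge; mean ± SD, n = 3.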

[5] = tested on: A549; assay: Antiproliferative activity against human A549 cells assessed as reduction in cell viability incubated for 48 hrs by xCELLigence RTCA; type: functional, cell-based; conditions: A549, 48 h
[6] = tested on: SGC-7901; assay: Induction of morphological changes in human SGC7901 cells assessed as cell detachment at 7.5 uM incubated for 36 hrs by microscopic analysis; type: functional, cell-based; in short: as §2
[7] = tested on: dsDNA; assay: Binding affinity to 5'-AGGGGAGGCGAGGAGGGGCGTGGCCGG-3'/3'-TCCCCTCCGCTCCTCCCCGCACCGGCC-5' dsDNA (unknown origin) by SYBR GOLD staining based EMSA; type: nucleic-acid assay; conditions: Homo sapiens; in short: as §1
[8] = tested on: A549; assay: Induction of apoptosis in human A549 cells assessed as apoptotic rate at 20 uM incubated for 36 hrs by Annexin V-FITC/propidium iodide staining-based flow cytometric analysis; type: functional
[9] = tested on: A549; assay: Down regulation of c-kit gene expression in human A549 cells at 15 uM incubated for 36 hrs by Western blot analysis; type: functional, cell-based
In short: (§4)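 Cells exposed to compound for 36 h, then lysed in RIPA and protein measured by BCA. 30 units of total protein separated by 10% SDS-PAGE, transferred to PVDF and blocked with 5% BSA. Primary antibodies, with β-tubulin as reference, at 4 °C; secondary 2 h; ECL detection. Bands quantified by densitometry, mean ± SD, n = 3.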

[10] = tested on: dsDNA; assay: Binding affinity to 5'-AGGGGAGGCGAGGAGGGGCGTGGCCGG-3'/3'-TCCCCTCCGCTCCTCCCCGCACCGGCC-5' dsDNA (unknown origin) at 1:8 DNA:compound ratio by SYBR GOLD staining based EMSA; type: nucleic-acid assay; conditions: Homo sapiens; in short: as §1
[11] = tested on: A549; assay: Induction of morphological changes in human A549 cells assessed as cell detachment at 15 uM incubated for 36 hrs by microscopic analysis; type: functional, cell-based; in short: as §2
[12] = tested on: A549; assay: Induction of morphological changes in human A549 cells assessed as membrane bulge at 15 uM incubated for 36 hrs by microscopic analysis; type: functional, cell-based; in short: as §2
[13] = tested on: SGC-7901; assay: Antiproliferative activity against human SGC7901 cells assessed as reduction in cell viability incubated for 48 hrs by xCELLigence RTCA; type: functional, cell-based; conditions: SGC-7901, 48 h
[14] = tested on: SGC-7901; assay: Down regulation of c-kit gene expression in human SGC-7901 cells at 15 uM incubated for 36 hrs by Western blot analysis; type: functional, cell-based; in short: as §4
[15] = tested on: Bel-7402; assay: Antiproliferative activity against human Bel-7402 cells assessed as reduction in cell viability incubated for 48 hrs by xCELLigence RTCA; type: functional, cell-based; conditions: Bel-7402, 48 h
[16] = tested on: SGC-7901; assay: Inhibition of cell migration in human SGC7901 cells at 1.5 uM incubated for 48 hrs by inverted fluorescence microscope based scratch wound healing assay; type: functional; in short: as §3
[17] = tested on: SGC-7901; assay: Induction of apoptosis in human SGC7901 cells assessed as apoptotic rate at 20 uM incubated for 36 hrs by Annexin V-FITC/propidium iodide staining-based flow cytometric analysis; type: functional
[18] = tested on: SGC-7901; assay: Induction of morphological changes in human SGC7901 cells assessed as appearance of round shaped cells at 7.5 uM incubated for 36 hrs by microscopic analysis; type: functional, cell-based; in short: as §2
[19] = tested on: dsDNA; assay: Binding affinity to 5'-AGGGGAGGCGAGGAGGGGCGTGGCCGG-3'/3'-TCCCCTCCGCTCCTCCCCGCACCGGCC-5' dsDNA (unknown origin) by circular dichroism spectroscopic analysis; type: nucleic-acid assay; conditions: Homo sapiens
In short: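 Target duplex annealed at 95 °C, held 24 h in pH 7.0 buffer (10 mM sodium cacodylate, 100 mM NaCl, 0.5% DMSO), then degassed. Compound titrated in at compound:DNA ratios 0.0–3.0, room temperature, 15 min equilibration per addition. CD read 225–400 nm in a 5 mm quartz cell at 100 nm/min, 5.0 nm bandwidth. Average of three parallel runs.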

## CC(=O)Nc1cn(C)c(C(=O)Nc2cn(C)c(C(=O)NC[C@@H](O)CC(=O)Nc3cn(C)c(C(=O)Nc4cn(C)c(C(=O)NCC[C@@H](N)C(=O)Nc5cc(C(=O)Nc6cc(C(=O)NCCC(=O)Nc7cc(C(=O)Nc8cc(C(=O)NCCC(=O)NCCCN(C)C)n(C)c8)n(C)c7)n(C)c6)n(C)c5)n4)n3)n2)n1
[1]
  Activity: inactive

## CC(=O)Nc1cn(C)c(C(=O)Nc2cn(C)c(C(=O)Nc3cc(C(=O)Nc4cn(C)c(C(=O)NCCC(=O)Nc5cn(C)c(C(=O)Nc6cn(C)c(C(=O)NCC[C@@H](NC(=O)c7nc(NC(=O)c8nc(NC(=O)c9nccn9C)cn8C)cn7C)C(=O)Nc7cc(C(=O)Nc8cc(C(=O)NC[C@@H](O)CC(=O)Nc9cc(C(=O)Nc%10cn(C)c(C(=O)Nc%11cc(C(=O)Nc%12cc(C(=O)NCCC(=O)NCCCN(C)C)n(C)c%12)n(C)c%11)n%10)n(C)c9)n(C)c8)n(C)c7)n6)n5)n4)n(C)c3)n2)n1.Cl.Cl
[2]
  IC50: 19.9 µM
[3]
  Activity: Active
[4]
  inhibition at 1.5 µM: 73.5%
[5]
  IC50: 7.93 µM
[6]
  Activity: Active
[7]
  Activity: Dose-dependent effect
[8]
  Activity: 47.9%
[9]
  Activity: Active
[10]
  Activity: Active
[11]
  Activity: Active
[12]
  Activity: Active
[13]
  IC50: 6.05 µM
[14]
  Activity: Active
[15]
  IC50: 14.9 µM
[16]
  inhibition at 1.5 µM: 80.8%
[17]
  Activity: 53.3%
[18]
  Activity: Active
[19]
  Activity: Active

## Cc1ccc(NC(=O)c2ccc(CN3CCN(C)CC3)cc2)cc1Nc1nccc(-c2cccnc2)n1 [IMATINIB MESYLATE]
[2]
  IC50: 12.2 µM
[5]
  IC50: 1.87 µM
[13]
  IC50: 0.208 µM
[15]
  IC50: 55.5 µM

## CC(=O)Nc1cn(C)c(C(=O)Nc2cn(C)c(C(=O)NCCC(=O)Nc3cn(C)c(C(=O)Nc4cn(C)c(C(=O)NCC[C@@H](N)C(=O)Nc5cc(C(=O)Nc6cc(C(=O)NC[C@@H](O)CC(=O)Nc7cc(C(=O)Nc8cc(C(=O)NCCC(=O)NCCCN(C)C)n(C)c8)n(C)c7)n(C)c6)n(C)c5)n4)n3)n2)n1
[1]
  Activity: inactive

## CC(=O)Nc1cn(C)c(C(=O)Nc2cn(C)c(C(=O)Nc3cn(C)c(C(=O)NCCC(=O)Nc4cn(C)c(C(=O)Nc5cn(C)c(C(=O)NCC[C@@H](N)C(=O)Nc6cc(C(=O)Nc7cc(C(=O)NC[C@@H](O)CC(=O)Nc8cc(C(=O)Nc9cc(C(=O)Nc%10cc(C(=O)NCCC(=O)NCCCN(C)C)n(C)c%10)n(C)c9)n(C)c8)n(C)c7)n(C)c6)n5)n4)n3)n2)n1
[1]
  Activity: inactive
